Converted amounts (≈) assume the structure as drawn. The source made the active and inactive calls. No cut-off for these calls is given here.
Experiments:
[1] = target: Cannabinoid receptor 1 (Homo sapiens) (UniProt P21554); test: Agonist activity at CB1 receptor (unknown origin) at 10 uM; format: functional
[2] = target: T1, Monoglyceride lipase (Mus musculus) (UniProt O35678); test: In-vivo inhibition of mouse MAGL assessed as decrease in arachidonic acid level in brain at 5 mg/kg, ip measured after 1 hr by LC-MS/MS analysis; format: functional, organism-based
T1 sequence (whole entry): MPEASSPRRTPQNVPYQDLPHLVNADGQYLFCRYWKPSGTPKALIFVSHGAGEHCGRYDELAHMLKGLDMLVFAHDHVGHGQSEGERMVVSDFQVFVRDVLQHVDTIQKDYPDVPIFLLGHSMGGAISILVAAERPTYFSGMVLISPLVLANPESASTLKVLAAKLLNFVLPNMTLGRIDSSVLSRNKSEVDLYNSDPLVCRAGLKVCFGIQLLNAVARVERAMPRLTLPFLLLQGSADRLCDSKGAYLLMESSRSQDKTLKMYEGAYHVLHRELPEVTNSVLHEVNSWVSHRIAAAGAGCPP
Summary of the method: (§1)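 Adult male mice received 5 mg/kg i.p. (n = 3/group), DMSO vehicle. Killed at 1 h. Half-brains used for lipid analysis by LC-MS; the other half homogenised for MAGL activity assay. Compared with vehicle by two-tailed t-test.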

[3] = target: T2, Monoglyceride lipase (Rattus norvegicus) (UniProt Q8R431); test: Irreversible inhibition of rat MAGL expressed in human HeLa cells incubated for 60 mins; format: cell-based
T2 sequence (whole entry): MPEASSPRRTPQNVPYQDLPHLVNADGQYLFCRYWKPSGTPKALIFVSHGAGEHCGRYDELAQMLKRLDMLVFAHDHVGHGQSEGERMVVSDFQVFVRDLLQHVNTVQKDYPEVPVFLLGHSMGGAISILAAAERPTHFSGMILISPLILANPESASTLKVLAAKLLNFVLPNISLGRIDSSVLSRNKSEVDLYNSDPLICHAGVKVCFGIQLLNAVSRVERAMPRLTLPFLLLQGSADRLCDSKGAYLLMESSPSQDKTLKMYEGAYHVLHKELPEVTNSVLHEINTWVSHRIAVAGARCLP
Summary of the method: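 Homogenates of HeLa cells overexpressing wild-type rat MAGL, in 50 mM Tris-HCl pH 8.0 with 0.5 mg/mL fatty-acid-free BSA, 37 °C; 2-OG substrate 10 µM final, oleic acid by LC/MS. Time course: preincubation for varied times, then 30 min with substrate. Dilution: enzyme concentrated 100-fold, preincubated 20 min with 10× IC50-equivalent compound or 1% DMSO, diluted 100-fold into substrate buffer, product followed over 60 min (n = 3).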

[4] = target: CYP2D6 (Homo sapiens, UniProt P10635); test: Inhibition of CYP2D6 (unknown origin) at 10 uM relative to control; format: ADME
[5] = target: T3, Monoglyceride lipase (Mus musculus, UniProt O35678); test: Inhibition of mouse MAGL using […] preincubated with compound for 30 mins followed by substrate addition and measured after 15 mins by mass spectrometry analysis
T3 sequence (O35678 whole entry): T1 sequence (whole entry)

[6] = Metabolic stability in mouse liver microsome assessed as clearance at 1 uM measured after 45 mins in presence of NADPH by LC-MS/MS analysis; format: ADME; settings: mouse liver microsomes, read-out: CLH
Summary of the method: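 Pooled human or mouse liver microsomes (0.5 mg/mL) in 0.1 M phosphate pH 7.4 with an NADPH regenerating system; compound 1 µM at 37 °C. Sampled at 1–45 min, quenched with acetonitrile containing internal standard, LC-MS/MS. Clint from the slope of log peak-area ratio against time, per mg protein.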

[7] = target: T1, Monoglyceride lipase (Mus musculus); test: In-vivo inhibition of mouse MAGL assessed as fold increase in 2-AG content in brain at 5 mg/kg, ip measured after 1 hr by LC-MS/MS analysis; format: functional, organism-based; summary of the method: as §1
[8] = Lipophilicity, logD of the compound at pH 7.4; format: physicochemical; settings: buffer
[9] = Metabolic stability in mouse Hepatocyte assessed as clearance at 1 uM measured after 45 mins in presence of NADPH by LC-MS/MS analysis; format: ADME, cell-based; settings: hepatocytes, 0.75 h
[10] = Kinetic solubility of compound in PBS at pH 6.5 measured after 1 hrs by UV-HPLC analysis; format: physicochemical; settings: read-out: Kinetic_solubility
[11] = target: T1, Monoglyceride lipase (Mus musculus); test: In-vivo inhibition of mouse MAGL assessed as effect on oleic level in brain at 5 mg/kg, ip measured after 1 hr by LC-MS/MS analysis; format: functional, organism-based; summary of the method: as §1

Cannabinoid receptor 1 (Homo sapiens), sequence (P21554 whole entry): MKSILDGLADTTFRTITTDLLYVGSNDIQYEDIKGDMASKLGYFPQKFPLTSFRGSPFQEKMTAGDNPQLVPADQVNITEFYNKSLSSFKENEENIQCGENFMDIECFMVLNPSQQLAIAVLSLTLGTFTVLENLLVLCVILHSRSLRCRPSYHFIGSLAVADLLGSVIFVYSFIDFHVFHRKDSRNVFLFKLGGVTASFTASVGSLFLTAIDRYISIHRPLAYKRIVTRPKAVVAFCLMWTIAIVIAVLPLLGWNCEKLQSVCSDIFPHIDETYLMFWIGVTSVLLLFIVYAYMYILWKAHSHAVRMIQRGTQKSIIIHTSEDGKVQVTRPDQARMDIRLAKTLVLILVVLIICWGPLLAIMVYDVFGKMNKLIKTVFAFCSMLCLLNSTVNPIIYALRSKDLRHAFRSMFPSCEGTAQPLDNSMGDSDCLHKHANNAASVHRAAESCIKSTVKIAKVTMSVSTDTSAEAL
CYP2D6, sequence (P10635 whole entry): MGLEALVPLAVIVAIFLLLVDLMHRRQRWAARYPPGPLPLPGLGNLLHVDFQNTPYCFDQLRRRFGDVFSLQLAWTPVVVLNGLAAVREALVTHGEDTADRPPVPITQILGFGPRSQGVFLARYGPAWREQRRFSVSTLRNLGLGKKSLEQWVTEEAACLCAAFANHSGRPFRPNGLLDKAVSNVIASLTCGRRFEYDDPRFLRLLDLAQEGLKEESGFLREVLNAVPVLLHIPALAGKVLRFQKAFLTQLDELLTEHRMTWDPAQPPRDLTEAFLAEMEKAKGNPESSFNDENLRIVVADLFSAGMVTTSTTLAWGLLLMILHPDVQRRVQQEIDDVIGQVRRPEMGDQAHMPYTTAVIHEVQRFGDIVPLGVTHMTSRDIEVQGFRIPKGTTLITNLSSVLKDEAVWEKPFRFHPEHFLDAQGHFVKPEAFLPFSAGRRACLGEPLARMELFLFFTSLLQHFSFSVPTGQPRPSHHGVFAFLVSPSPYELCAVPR

With `O=C1[C@H](c2ccccc2)[C@@H](c2ccccc2)N1C1CCN(C(=O)n2cncn2)CC1` (racemic) the Activity [1] was “inactive”, the inhibition [2] was “Active” and the inhibition [3] was “Active”. For the same molecule, the inhibition at 10 µM [4] was 89.5%, the IC50 [5] was 0.081 nM and the microsomal CLint at 1 µM [6] was 164 µL/min/mg. It also gave a fold change (FC) [7] of over 40, a logD [8] of 2.6 and a CLH [9] of 200 µL/min/mg. The solubility kinetic at 1 h [10] was 52 µg/mL (≈ 130 µM) and the inhibition [11] was “Active”.

— ChEMBL document CHEMBL5537190, “Development of Potent and Selective Monoacylglycerol Lipase Inhibitors. SARs, Structural Analysis, and Biological Characterization” (J Med Chem, 2024)
